Assay results published in ChEMBL document CHEMBL4020814, “Synthesis, Binding Mode, and Antihyperglycemic Activity of Potent and Selective (5-Imidazol-2-yl-4-phenylpyrimidin-2-yl)[2-(2-pyridylamino)ethyl]amine Inhibitors of Glycogen Synthase Kinase 3” (J Med Chem, 2017).

Legend:
[1] = Inhibition of GSK3 expressed in CHO-IR cells expressing human insulin receptor assessed as glycogen synthase activation after 30 mins by filter paper assay; type: cell-based, Cavia porcellus
[2] = Plasma concentration in diabetic db/db mouse at 30 mg/kg administered at 4.5 and 0.5 hrs prior to oral glucose challenge measured 20 mins post second dose; conditions: plasma
[3] = Inhibition of human GSK3 using biotin-CREB peptide substrate after 1 hr by scintillation counting method
Mus musculus = organism: Mus musculus; experiment: Antidiabetic activity in diabetic db/db mouse assessed as time required for improved glucose disposal by oral glucose tolerance test; type: functional
Summary of the method: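 db/db mice, 6–8 per group, fasted ~6 h (food removed 3 h before prebleed), dosed orally at −4.5 and −0.5 h relative to oral glucose (vehicle 10% captisol). Tail-snip blood glucose was read by glucometer or analyzer; plasma insulin was measured by ELISA.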

[4] = Half life in diabetic ZDF fa/fa rat at 8 mg/kg administered 4.5 and 0.5 hrs prior to oral glucose challenge; type: ADME, organism-based; conditions: in vivo
[5] = Oral bioavailability in diabetic ZDF fa/fa rat at 8 mg/kg administered 4.5 and 0.5 hrs prior to oral glucose challenge; type: ADME, organism-based; conditions: in vivo
[6] = Stability in rat liver microsomes assessed as half life; type: ADME, microsome
[7] = Stability in dog liver microsomes assessed as half life; type: ADME, Canis lupus familiaris, microsome
Rattus norvegicus = experiment: Antidiabetic activity in diabetic ZDF fa/fa rat assessed as reduction in plasma glucose AUC at 8 mg/kg administered 4.5 and 0.5 hrs prior to oral glucose challenge by oral glucose tolerance test; type: functional; parameters: scale not given: the % may be the effect or the level left
Summary of the method: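 Obese 10-week-old ZDF (fa/fa) rats, n = 8/group, fasted overnight, given 8 mg/kg orally at 4.5 and 0.5 h before oral glucose challenge. Efficacy is the percent reduction in plasma glucose AUC versus untreated animals. Formulations were 15% captisol, 1% CMC or water with pH adjusted.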

[8] = Stability in human liver microsomes assessed as half life; type: ADME, microsome
[9] = molecular target: Glycogen synthase kinase-3 beta (Homo sapiens, UniProt P49841); experiment: Inhibition of human GSK3beta using biotin-CREB peptide substrate after 1 hr by scintillation counting method
[10] = molecular target: T1, Protein kinase C zeta type (Homo sapiens, UniProt Q05513); experiment: Inhibition of human PKCzeta using biotin-PKC-86 peptide substrate after 30 mins in the presence of phosphatidylserine and diacylglycerol activators by scintillation counting
T1 sequence (Q05513 whole entry): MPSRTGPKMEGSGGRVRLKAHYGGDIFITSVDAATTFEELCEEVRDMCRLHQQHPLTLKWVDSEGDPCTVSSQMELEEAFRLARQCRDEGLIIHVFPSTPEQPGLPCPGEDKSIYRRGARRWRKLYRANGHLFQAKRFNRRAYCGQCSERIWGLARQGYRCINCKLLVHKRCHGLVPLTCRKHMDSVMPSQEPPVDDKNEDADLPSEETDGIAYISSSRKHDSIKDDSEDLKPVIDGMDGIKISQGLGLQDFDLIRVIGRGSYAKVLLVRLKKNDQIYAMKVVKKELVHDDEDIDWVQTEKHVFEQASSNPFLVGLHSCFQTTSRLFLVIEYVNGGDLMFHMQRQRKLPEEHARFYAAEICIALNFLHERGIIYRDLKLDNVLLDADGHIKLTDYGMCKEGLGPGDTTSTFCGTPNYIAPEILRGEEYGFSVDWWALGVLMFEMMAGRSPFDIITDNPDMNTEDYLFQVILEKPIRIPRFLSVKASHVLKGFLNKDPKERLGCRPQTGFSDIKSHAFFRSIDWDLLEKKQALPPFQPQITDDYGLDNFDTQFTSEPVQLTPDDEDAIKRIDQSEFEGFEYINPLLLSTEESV
Summary of the method: (§1)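 Kinase buffer: 50 mmol/L Tris-HCl pH 7.5, 10 mmol/L MgCl2, 1 mmol/L EGTA, 1 mmol/L DTT, 25 mmol/L β-glycerophosphate, 1 mmol/L NaF, 0.01% BSA. It contained kinase, peptide substrate and activators. Compound was added in DMSO with 1 μmol/L final ATP. PKC-ζ, AMPK and pdk1 were commercial enzymes.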

[11] = molecular target: Cyclin-dependent kinase 1 (Homo sapiens, UniProt P06493); experiment: Inhibition of human CDC2 using biotin histone H1 peptide substrate after 1 hr by scintillation counting method
Sequence of Cyclin-dependent kinase 1 (P06493 whole entry): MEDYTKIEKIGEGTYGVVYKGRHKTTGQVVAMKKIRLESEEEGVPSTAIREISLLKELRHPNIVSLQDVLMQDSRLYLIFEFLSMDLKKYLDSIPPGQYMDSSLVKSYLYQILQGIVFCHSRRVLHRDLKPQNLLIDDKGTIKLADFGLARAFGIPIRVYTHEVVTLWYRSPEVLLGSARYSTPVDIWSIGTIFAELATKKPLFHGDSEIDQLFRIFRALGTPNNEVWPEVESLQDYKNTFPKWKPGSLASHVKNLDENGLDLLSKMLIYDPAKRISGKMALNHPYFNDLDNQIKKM

[12] = Inhibition of human phosphatidylinositol (PI) 3-kinase using PI as substrate after 1 hr by scintillation counting method
[13] = Inhibition of rat AMP kinase using SAMS peptide substrate in the presence of AMP after 1 hr by scintillation counting method; summary of the method: as §1
[14] = molecular target: Mitogen-activated protein kinase 1 (Homo sapiens, UniProt P28482); experiment: Inhibition of human ERK2 using myelin basic protein substrate after 1 hr by scintillation counting method
[15] = molecular target: Vascular endothelial growth factor receptor 1 (Homo sapiens, UniProt P17948)
[16] = molecular target: RAC-alpha serine/threonine-protein kinase (Homo sapiens, UniProt P31749); experiment: Inhibition of human AKT1/PKB using phospho-AKT peptide substrate after 1 hr by scintillation counting method
[17] = molecular target: T2, Serine/threonine-protein kinase Chk1 (Homo sapiens, UniProt O14757); experiment: Inhibition of human CHK1 using biotin-CDC25 peptide substrate after 1 hr by scintillation counting method
T2 sequence (O14757 whole entry): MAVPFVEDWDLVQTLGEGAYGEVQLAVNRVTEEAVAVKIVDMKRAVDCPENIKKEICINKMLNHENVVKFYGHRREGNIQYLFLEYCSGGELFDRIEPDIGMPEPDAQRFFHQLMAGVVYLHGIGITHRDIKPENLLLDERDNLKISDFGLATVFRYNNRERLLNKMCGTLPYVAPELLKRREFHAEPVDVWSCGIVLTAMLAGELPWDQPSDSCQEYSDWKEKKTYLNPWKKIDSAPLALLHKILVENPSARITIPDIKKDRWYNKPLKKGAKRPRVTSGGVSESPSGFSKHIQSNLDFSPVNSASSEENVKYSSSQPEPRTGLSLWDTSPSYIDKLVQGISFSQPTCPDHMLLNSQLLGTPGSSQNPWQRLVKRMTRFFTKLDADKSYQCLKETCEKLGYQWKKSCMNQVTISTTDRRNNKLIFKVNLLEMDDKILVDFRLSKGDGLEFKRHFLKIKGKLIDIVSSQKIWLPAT

[18] = molecular target: Fibroblast growth factor receptor 1 (Homo sapiens, UniProt P11362)
Sequence of Fibroblast growth factor receptor 1 (P11362 whole entry): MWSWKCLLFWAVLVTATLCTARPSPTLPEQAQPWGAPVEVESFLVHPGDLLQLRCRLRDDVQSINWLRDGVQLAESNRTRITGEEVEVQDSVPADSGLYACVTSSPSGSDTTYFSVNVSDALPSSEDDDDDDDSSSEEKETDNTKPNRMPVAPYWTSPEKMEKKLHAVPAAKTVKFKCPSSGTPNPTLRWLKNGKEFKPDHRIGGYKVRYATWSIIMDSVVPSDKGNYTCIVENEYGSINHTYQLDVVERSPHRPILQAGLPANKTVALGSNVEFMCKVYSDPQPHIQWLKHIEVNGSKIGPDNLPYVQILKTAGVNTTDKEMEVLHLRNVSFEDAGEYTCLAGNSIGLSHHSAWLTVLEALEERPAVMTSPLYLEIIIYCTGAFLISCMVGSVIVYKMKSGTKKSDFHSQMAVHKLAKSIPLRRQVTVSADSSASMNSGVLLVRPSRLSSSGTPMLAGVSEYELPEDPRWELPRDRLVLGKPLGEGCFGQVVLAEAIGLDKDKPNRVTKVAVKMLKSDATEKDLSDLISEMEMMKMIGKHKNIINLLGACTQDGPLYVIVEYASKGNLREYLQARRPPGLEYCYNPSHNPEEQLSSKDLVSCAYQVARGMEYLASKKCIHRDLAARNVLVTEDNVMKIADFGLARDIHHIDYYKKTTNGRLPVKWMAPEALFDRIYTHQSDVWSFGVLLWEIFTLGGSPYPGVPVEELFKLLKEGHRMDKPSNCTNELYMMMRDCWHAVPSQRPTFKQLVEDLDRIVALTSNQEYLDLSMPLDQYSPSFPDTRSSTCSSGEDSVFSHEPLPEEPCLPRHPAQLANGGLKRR

Angiopoietin-1 receptor = Angiopoietin-1 receptor (Homo sapiens, UniProt Q02763)
Sequence of Angiopoietin-1 receptor (Q02763 whole entry): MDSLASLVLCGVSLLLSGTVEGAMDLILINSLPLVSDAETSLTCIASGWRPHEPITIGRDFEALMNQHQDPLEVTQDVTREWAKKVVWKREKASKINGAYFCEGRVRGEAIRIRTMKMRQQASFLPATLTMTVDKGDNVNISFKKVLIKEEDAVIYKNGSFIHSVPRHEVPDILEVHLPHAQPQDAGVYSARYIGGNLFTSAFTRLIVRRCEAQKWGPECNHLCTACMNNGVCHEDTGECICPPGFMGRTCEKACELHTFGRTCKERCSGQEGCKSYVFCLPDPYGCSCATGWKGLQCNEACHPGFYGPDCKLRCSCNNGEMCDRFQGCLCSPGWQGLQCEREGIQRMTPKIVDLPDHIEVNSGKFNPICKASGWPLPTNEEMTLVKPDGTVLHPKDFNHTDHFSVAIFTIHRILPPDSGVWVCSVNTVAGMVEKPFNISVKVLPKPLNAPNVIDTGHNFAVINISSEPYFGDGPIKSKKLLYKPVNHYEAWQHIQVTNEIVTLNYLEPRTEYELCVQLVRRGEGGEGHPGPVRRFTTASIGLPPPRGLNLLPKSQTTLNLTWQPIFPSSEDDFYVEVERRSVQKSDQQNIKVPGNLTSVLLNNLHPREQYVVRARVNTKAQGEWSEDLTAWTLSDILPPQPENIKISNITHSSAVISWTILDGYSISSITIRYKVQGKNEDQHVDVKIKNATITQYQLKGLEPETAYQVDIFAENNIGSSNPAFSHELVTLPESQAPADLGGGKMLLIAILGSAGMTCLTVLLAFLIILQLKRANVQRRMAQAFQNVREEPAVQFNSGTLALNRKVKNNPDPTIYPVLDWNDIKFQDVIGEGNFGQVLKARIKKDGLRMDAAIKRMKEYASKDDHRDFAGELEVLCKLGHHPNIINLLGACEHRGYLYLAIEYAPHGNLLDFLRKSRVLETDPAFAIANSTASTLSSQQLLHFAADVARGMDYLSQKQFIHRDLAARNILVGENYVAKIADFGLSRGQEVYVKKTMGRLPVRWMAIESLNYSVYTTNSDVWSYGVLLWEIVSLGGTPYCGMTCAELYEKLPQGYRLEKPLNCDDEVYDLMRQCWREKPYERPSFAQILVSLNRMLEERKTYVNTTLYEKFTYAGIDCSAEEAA

[19] = molecular target: Vascular endothelial growth factor receptor 2 (Homo sapiens, UniProt P35968)
Sequence of Vascular endothelial growth factor receptor 2 (P35968 whole entry): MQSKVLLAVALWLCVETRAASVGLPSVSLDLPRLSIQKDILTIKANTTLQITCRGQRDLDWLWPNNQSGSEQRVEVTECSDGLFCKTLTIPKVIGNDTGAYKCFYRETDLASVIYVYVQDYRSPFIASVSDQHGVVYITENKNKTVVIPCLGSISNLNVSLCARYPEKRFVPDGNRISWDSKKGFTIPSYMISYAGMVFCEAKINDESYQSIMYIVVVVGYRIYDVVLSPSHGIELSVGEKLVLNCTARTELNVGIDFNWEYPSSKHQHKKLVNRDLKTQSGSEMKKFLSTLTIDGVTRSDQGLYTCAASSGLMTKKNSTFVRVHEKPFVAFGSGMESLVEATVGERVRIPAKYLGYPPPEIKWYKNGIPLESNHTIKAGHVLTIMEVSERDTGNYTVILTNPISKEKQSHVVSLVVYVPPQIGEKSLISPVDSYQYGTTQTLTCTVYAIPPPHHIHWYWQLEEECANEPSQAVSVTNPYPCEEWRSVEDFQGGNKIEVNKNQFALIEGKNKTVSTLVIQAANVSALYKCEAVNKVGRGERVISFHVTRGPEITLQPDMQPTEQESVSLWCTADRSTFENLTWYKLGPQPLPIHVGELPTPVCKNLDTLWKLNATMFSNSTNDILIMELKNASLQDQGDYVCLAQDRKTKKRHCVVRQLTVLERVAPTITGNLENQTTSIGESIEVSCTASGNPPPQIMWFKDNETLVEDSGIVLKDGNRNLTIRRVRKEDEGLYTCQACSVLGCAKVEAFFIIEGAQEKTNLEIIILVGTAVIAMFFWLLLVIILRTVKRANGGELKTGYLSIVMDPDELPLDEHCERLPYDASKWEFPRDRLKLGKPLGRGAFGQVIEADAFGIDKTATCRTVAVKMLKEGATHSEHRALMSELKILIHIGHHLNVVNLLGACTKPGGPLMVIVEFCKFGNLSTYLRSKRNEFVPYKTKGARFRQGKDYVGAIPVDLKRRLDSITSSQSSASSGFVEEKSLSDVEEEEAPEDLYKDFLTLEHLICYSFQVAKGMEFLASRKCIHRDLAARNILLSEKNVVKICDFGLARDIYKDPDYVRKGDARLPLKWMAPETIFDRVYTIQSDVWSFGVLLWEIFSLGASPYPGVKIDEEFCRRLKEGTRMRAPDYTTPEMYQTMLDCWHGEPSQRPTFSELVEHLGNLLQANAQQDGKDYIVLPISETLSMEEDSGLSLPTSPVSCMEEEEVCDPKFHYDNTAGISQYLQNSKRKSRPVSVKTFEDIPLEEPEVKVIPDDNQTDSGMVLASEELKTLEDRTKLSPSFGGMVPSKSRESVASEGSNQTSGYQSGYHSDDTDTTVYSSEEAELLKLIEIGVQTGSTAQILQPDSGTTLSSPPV

[20] = molecular target: T3, 3-phosphoinositide-dependent protein kinase 1 (Homo sapiens, UniProt O15530); experiment: Inhibition of human PDK1 using unactivated AKT substrate in presence of COPC, DOPS and PIP3 activators after 1 hr by scintillation counting method; summary of the method: as §1
T3 sequence (O15530 whole entry): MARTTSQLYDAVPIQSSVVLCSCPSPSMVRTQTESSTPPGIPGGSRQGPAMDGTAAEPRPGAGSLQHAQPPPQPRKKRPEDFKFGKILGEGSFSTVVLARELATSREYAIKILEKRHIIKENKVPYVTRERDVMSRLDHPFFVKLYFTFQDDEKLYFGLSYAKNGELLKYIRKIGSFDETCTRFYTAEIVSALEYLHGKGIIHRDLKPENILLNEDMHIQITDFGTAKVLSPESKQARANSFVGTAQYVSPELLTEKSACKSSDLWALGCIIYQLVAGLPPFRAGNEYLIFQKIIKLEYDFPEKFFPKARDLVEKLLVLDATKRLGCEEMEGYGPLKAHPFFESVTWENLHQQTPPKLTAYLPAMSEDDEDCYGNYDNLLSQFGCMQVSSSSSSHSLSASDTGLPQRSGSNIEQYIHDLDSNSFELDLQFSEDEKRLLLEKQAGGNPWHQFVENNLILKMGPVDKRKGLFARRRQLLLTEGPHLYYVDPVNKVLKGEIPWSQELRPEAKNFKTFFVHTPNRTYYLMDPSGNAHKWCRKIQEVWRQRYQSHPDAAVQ

[21] = molecular target: Insulin-like growth factor 1 receptor (Homo sapiens, UniProt P08069)
Sequence of Insulin-like growth factor 1 receptor (P08069 31-736 limits assumed): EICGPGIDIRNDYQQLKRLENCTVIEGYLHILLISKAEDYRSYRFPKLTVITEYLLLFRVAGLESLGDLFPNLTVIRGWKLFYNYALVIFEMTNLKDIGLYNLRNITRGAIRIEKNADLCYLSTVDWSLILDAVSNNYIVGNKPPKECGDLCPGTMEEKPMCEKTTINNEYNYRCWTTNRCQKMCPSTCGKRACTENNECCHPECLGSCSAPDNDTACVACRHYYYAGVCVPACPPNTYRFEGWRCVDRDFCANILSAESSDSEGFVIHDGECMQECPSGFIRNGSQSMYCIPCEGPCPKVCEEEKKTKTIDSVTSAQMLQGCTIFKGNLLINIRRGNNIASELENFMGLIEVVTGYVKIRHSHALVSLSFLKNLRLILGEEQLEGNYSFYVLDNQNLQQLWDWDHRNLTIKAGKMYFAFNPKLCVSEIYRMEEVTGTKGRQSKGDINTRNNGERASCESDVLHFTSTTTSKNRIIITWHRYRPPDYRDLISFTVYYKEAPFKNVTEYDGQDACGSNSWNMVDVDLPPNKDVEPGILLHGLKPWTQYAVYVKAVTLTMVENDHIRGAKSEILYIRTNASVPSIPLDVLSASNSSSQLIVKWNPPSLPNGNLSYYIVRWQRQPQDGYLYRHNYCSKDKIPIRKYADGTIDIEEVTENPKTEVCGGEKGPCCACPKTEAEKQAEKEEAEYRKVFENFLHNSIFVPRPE
Sequence of Insulin-like growth factor 1 receptor (P08069 741-1367 limits assumed): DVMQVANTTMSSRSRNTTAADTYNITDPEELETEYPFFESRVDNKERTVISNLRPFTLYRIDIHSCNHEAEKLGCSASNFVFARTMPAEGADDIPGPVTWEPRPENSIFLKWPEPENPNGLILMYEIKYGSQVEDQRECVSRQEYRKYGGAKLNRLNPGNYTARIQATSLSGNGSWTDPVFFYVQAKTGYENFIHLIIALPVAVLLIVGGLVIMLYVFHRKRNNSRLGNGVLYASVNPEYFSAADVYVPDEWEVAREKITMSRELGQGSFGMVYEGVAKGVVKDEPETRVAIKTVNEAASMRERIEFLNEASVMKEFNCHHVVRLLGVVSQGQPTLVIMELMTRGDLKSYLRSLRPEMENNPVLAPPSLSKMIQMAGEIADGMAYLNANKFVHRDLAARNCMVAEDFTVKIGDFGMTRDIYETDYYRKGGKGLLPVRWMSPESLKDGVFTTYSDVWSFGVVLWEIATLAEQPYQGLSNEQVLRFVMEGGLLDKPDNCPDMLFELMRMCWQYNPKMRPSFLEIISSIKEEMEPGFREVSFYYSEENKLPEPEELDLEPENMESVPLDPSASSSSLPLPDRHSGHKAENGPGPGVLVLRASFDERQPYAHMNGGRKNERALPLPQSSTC

[22] = molecular target: Glycogen synthase kinase-3 alpha (Homo sapiens, UniProt P49840); experiment: Inhibition of human GSK3alpha using biotin-CREB peptide substrate after 1 hr by scintillation counting method
[23] = Inhibition of human DNA-dependent protein kinase using PI as substrate after 1 hr by scintillation counting method
[24] = molecular target: Casein kinase I isoform epsilon (Homo sapiens, UniProt P49674); experiment: Inhibition of human CK1epsilon using biotin peptide substrate after 1 hr by scintillation counting method

Row | Compound | EC50 [1] | concentration at 20 min [2] | IC50 [3] | half-life [4] | bioavailability [5] | half-life [6] | half-life [7] | Activity (Rattus norvegicus) | further results
1 | Cc1c[nH]c(-c2cnc(NCCNc3ccc([N+](=O)[O-])cn3)nc2-c2ccc(Cl)cc2Cl)n1 | 290 nM | 19000 ng/mL | 8 nM | – | – | – | – | – | –
2 | CN(C)C(=N)NC(=N)N [METFORMIN] | – | – | – | – | – | – | – | – | Time (Mus musculus): <=2 weeks
3 | O=[N+]([O-])c1ccc(NCCNc2ncc(-c3ncc[nH]3)c(-c3ccc(Cl)cc3Cl)n2)nc1 | 370 nM | 97000 ng/mL | 4 nM | 143 min | 33% | > 30 min | > 30 min | 29% | –
4 | N#Cc1ccc(NCCNc2ncc(-c3ncc[nH]3)c(-c3ccc(Cl)cc3Cl)n2)nc1 | 510 nM | 29000 ng/mL | 4 nM | 52 min | 21% | > 30 min | > 30 min | 18% | half-life [8]: 33 min
5 | Nc1nc(NCCNc2ncc(-c3ncc[nH]3)c(-c3ccc(F)cc3C(F)(F)F)n2)ccc1[N+](=O)[O-] | 3300 nM | – | 13 nM | – | – | > 30 min | > 30 min | – | –
6 | Nc1nc(NCCNc2ncc(N3CCOCC3)c(-c3ccc(Cl)cc3Cl)n2)ccc1[N+](=O)[O-] | 70 nM | 1000 ng/mL | 7 nM | – | – | – | – | – | –
7 | Nc1nc(NCCNc2ncc(-c3ncc[nH]3)c(-c3ccc(Cl)cc3Cl)n2)ccc1[N+](=O)[O-] | 260 nM | 19000 ng/mL | 1 nM | 46 min | 6% | > 30 min | > 30 min | 29% | IC50 [9]: 0.6 nM; IC50 [10]: > 10000 nM; IC50 [11]: > 10000 nM; IC50 [12]: > 5000 nM; IC50 [13]: > 10000 nM; IC50 [14]: > 10000 nM; IC50 [15]: > 5000 nM; IC50 [16]: > 10000 nM; IC50 [17]: > 10000 nM; IC50 [18]: > 5000 nM; IC50 (Angiopoietin-1 receptor): > 25000 nM; IC50 [19]: > 5000 nM; IC50 [20]: > 10000 nM; IC50 [21]: > 10000 nM; IC50 [22]: 27.1 nM; IC50 [23]: > 10000 nM; IC50 [24]: > 10000 nM
8 | N#Cc1ccc(NCCNc2ncc(-n3ccnc3)c(-c3ccc(Cl)cc3Cl)n2)nc1 | 790 nM | 13000 ng/mL | 25 nM | – | – | – | – | – | –
9 | N#Cc1ccc(-c2nc(NCCNc3ccc([N+](=O)[O-])cn3)ncc2-n2ccnc2)cc1 | 1300 nM | 5000 ng/mL | 11 nM | – | – | – | – | – | –
10 | Cc1cc(Cl)ccc1-c1nc(NCCNc2ccc([N+](=O)[O-])c(N)n2)ncc1-c1ncc[nH]1 | 810 nM | – | 19 nM | – | – | > 30 min | > 30 min | – | –
